Assay results from different studies.
Compare with care: the assays were run in different laboratories.
Concentration: 1 µM
EGFR del746-750: Epidermal growth factor receptor (EGFR, Homo sapiens, UniProt P00533, del746-750)
EGFR G719S: Epidermal growth factor receptor (EGFR, Homo sapiens, UniProt P00533, G719S)
EGFR del752-759: Epidermal growth factor receptor (EGFR, Homo sapiens, UniProt P00533, del752-759)
EGFR L858R: Epidermal growth factor receptor (EGFR, Homo sapiens, UniProt P00533, L858R)

SMILES | target | read-out | technique | remaining binding
O=C(Nc1cccnn1)N1CC(C/C=C/c2cncc(Oc3ccc(C(F)(F)F)cn3)n2)C1 | Epidermal growth factor receptor (EGFR, Homo sapiens, UniProt P00533, G719C) | cell-free assay | competition with immobilised ligand | 100%
O=C(NCCCN1CCOCC1)c1ccc(Nc2nccc(-c3cc4ccccc4s3)n2)cc1 | Epidermal growth factor receptor (EGFR, Homo sapiens, UniProt P00533, T790M) | binding | competition with immobilised ligand | 90%
c1cnn2ncc(-c3ccnc(N4CCC45COC5)n3)c2c1 | EGFR del746-750 | binding |  | 89%
O=C(c1ccc(Nc2ncc(Cl)c(-c3ccc(Cl)s3)n2)cc1)N1CCC(N2CCCC2)CC1 | EGFR del746-750 | binding | competition with immobilised ligand | 90%
CN(CCCC(F)(F)F)c1nccc(-c2cnn3ncccc23)n1 | EGFR G719S | binding |  | 98%
Cn1nc(C(F)(F)F)cc1-c1cnc(N2CCc3cc(S(=O)(=O)Nc4c(F)cc(Cl)cc4F)cc(N4CCCC4=O)c32)nc1 | EGFR del752-759 | cell-free assay | competition with immobilised ligand | 100%
CN(C)c1nccc(-c2cnc3ncccn23)n1 | EGFR G719S | binding |  | 84%
O=C(c1ccc(Nc2nccc(-c3cc4ccccc4s3)n2)cc1)N1CCC(N2CCCC2)CC1 | EGFR del752-759 | binding | competition with immobilised ligand | 93%
COc1ccnn2ncc(-c3ccnc(N(C)C)n3)c12 | EGFR G719S | binding |  | 96%
Cc1cnc(Nc2ccc(C(=O)N3CCC(N4CCCC4)CC3)cc2)nc1-c1cc2ccccc2s1 | EGFR G719S | binding | competition with immobilised ligand | 97%
COc1cnc(Nc2cccc(S(N)(=O)=O)c2)nc1N1CCN(c2ccccc2)C(=O)C1 | EGFR del746-750 | binding | competition with immobilised ligand | 96%
C[C@@H]1CN(c2cc(-c3nn(C)c4ccc(OC5(C)CC5)cc34)ncn2)C[C@H](C)O1 | EGFR L858R | cell-free assay | competition with immobilised ligand | 95%
O=C(NCC1CCOCC1)c1n[nH]cc1NC(=O)c1c(F)cccc1F | EGFR del746-750 | binding | competition with immobilised ligand | 100%
Cc1cnn2ncc(-c3ccnc(N(C)C)n3)c2c1 | EGFR G719S | binding |  | 100%
Nc1cnc(N2CCc3cc(S(=O)(=O)Nc4c(F)cc(Cl)cc4F)cc(N4CCCC4=O)c32)nc1 | EGFR L858R | cell-free assay | competition with immobilised ligand | 85%
O=C(c1ccc(Nc2ncc(Cl)c(-c3cc4ccccc4s3)n2)cc1)N1CCC(N2CCCC2)CC1 | EGFR L858R | binding | competition with immobilised ligand | 81%
CN(c1ccnc(CNc2nc(Nc3ccc4c(c3)CC(=O)N4)ncc2C(F)(F)F)n1)S(C)(=O)=O | EGFR del752-759 | cell-free assay | competition with immobilised ligand | 76%
F[C@@H]1CCN(c2nccc(-c3cnn4ncccc34)n2)C1 | EGFR del752-759 | binding |  | 100%
COc1ccc2c(c1)O[C@H](c1ccc(OC)c(OC)c1)C[C@@H]2NC(=O)C1(c2ccc3c(c2)OC(F)(F)O3)CC1 | EGFR G719S | cell-free assay | competition with immobilised ligand | 99%
Nc1ncc2c(n1)-c1c([nH]c3ccc(C#CC4CC4)cc13)CCCC2 | EGFR del746-750 | binding | competition with immobilised ligand | 72%
CNC(=O)[C@@H]1CC[C@@H](n2c(-c3ccc4cnccc4c3)nc3ccc(C(=O)NCc4cccc(C(N)=O)c4)cc32)C1 | Epidermal growth factor receptor (EGFR, Homo sapiens, UniProt P00533, L858R/T790M) | binding | competition with immobilised ligand | 92%
C[C@@H]1CCN(c2nccc(-c3cnn4ncccc34)n2)C1 | EGFR L858R | binding |  | 93%
COc1cc(-c2cn(C3CCc4c(F)cccc4N(CC(F)(F)F)C3=O)nn2)ccc1-n1cnc(C)c1 (centres unmarked) | EGFR L858R | cell-free assay | competition with immobilised ligand | 100%
